Source: PubChem BioAssay (Sanford-Burnham Center for Chemical Genomics)
A selection: hits, their analogues and other compounds. The true share with any hit is near 4.4%.
GRIN3A LBD mod: modulators (binders) of human NR3A ligand-binding domain; NR3A LBD differential scanning fluorimetry, Tm shift; 0% = protein alone, 100% = glycine-bound protein; Tm shift relative to glycine control, % at 25 µM; 2.5% of 340,000 active; AID 1259313;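 active means melting temperature shift of at least 10% of the positive control shift, at one fixed dose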
MPTP inh: permeability transition pore inhibition; isolated mouse mitochondria, Ca2+ swelling absorbance, 30 min; inhibition, % at 10 µM; 1.4% of 360,000 active;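 active means inhibition of 50% or more, scaled per plate between neutral and stimulator controls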
SENP1 FRET inh: inhibitors of human SENP1 SUMO protease catalytic domain. AID 624204. 0.21% of 360,000 active. inhibition, % at 10 µM. Q9P0U3. recombinant SENP1 catalytic domain, CyPet-SUMO1-YPet FRET cleavage;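 active means inhibition at least 30% at 10 µM, raw YFP signal under a set limit, fluorescence ratio 0.5 to 1.5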
Target sequence (Q9P0U3 419-644 limits assumed): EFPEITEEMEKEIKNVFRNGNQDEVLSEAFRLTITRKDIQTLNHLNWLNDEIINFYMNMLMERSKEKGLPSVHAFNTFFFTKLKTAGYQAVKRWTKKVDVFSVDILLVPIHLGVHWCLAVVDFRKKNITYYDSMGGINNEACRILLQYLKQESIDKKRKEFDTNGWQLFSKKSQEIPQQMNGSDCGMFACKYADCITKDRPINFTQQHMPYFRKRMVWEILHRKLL
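Compound: 10 µM single point, 0.5% DMSO; Test system: hSENP1 catalytic domain, recombinant; Timing: 50 min reaction at room temperature; Technique: FRET, CFP and YFP emission; Control set: no-enzyme wells low, DMSO-plus-enzyme wells high control.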
EBI2 block: antagonists of human EBI2 receptor | 0.81% of 360,000 active | EBI2 beta-arrestin recruitment, luminescence, 7a,25-OHC stimulated | P32249 | inhibition, % at 5 µM; in the data active means inhibition above about 38%;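 further: enzyme fragment complementation signal reports receptor beta-arrestin coupling in cells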
Target sequence (P32249 whole entry, looked up, the tested form may be a part): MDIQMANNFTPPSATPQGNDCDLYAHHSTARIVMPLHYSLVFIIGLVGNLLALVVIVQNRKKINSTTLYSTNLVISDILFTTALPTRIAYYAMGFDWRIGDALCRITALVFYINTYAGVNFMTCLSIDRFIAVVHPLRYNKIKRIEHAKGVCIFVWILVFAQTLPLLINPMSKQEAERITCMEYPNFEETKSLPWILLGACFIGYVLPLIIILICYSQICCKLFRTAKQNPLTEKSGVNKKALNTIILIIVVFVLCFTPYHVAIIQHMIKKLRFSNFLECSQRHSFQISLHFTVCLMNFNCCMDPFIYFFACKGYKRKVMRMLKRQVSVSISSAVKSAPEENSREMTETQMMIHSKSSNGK
MPTP counter: mitochondrial membrane potential, counter-screen | isolated mitochondria, Rhodamine 123 fluorescence | shares compounds with MPTP inh | inhibition, % at 10 µM | 78% of 5,000 active; in the data active means inhibition above about 22%
MPTP abs DR: MPTP inhibition, dose response swelling confirmation | isolated mitochondria swelling, absorbance | 58% of 780 active | AID 651561 | shares compounds with MPTP inh | IC50, µM; in the data active means IC50 below about 20 µM
MPTP cs DR: counter-screen for mitochondrial permeability transition pore inhibitors, dose response; shares compounds with MPTP inh; IC50, µM; AID 651564; 49% of 780 active; isolated mitochondria counterscreen, fluorescence read-out; in the data active means IC50 below about 80 µM
Numbers stand for hits; 0 = inactive; - = no result shown.

SMILES | GRIN3A LBD mod | MPTP inh | SENP1 FRET inh | EBI2 block | MPTP counter | others
CCN(Cc1nc2cc(Cl)ccc2c(=O)[nH]1)C(=O)COc1ccccc1Cc1ccccc1 | 0 | 0 | 0 | 0 | -
O=C(Nc1ccc(Cl)cc1)OCc1cn(-c2ccc(Cl)cc2)nn1 | 0 | 85 | 0 | 0 | 83
COc1ccc(CNC(=O)C23CN(Cc4ccccc4)CC2C(c2ccc([N+](=O)[O-])cc2)=NO3)cc1 (centres undefined) | 0 | 0 | 0 | 0 | -
CC(=O)C1CCC2C3CC=C4CC(SC(=N)N)CCC4(C)C3CCC12C (centres undefined) | 0 | 80 | 0 | 0 | 24
O=C(/C=C/c1cccc([N+](=O)[O-])c1)NCCSCc1ccc(Cl)cc1Cl | 0 | 67 | 0 | 0 | 73
COc1ccc(C2CC(c3cccs3)=NN2C(=O)COC(=O)c2cncc(Br)c2)cc1OC (centres undefined) | 0 | 0 | 0 | 0 | -
O=C(Nc1ccc2c(c1)OCO2)Nc1ccc(Cl)cc1Cl | 34 | 83 | 0 | 0 | 94
CCOc1ccc(Br)cc1S(=O)(=O)NC1=NCCCCC1 | 0 | 0 | 0 | 0 | -
Clc1cccc(CNc2ccn3nc(-c4ccccc4Cl)cc3n2)c1 | - | 0 | 0 | 0 | -
Cn1nc(CC(=O)Nc2ccc(N3CCN(C(=O)OC(C)(C)C)CC3)cc2)c2ccccc2c1=O | 0 | 101 | 0 | 0 | 74
O=C1CCN(S(=O)(=O)c2ccc(Cl)cc2)CCN1 | 0 | 0 | 0 | 0 | -
CC[C@@]12C(=O)N(c3cccc(F)c3)C(=O)N1[C@H](c1ccc(Cl)cc1)[C@@H]1C(=O)N(C3CCCCC3)C(=O)[C@@H]12 | 0 | 0 | 0 | 0 | -
O=[N+]([O-])c1ccc(OCc2cn([C@@H](CO)c3ccccc3)nn2)c(Br)c1 | 0 | 0 | 0 | 0 | -
COc1ccc(NC(=O)C2Cc3c(-c4ccc5c(c4)OCO5)ccnc3O2)cc1OC (centres undefined) | - | 95.5 | 0 | 0 | 89.0
COc1ccc(/C=C/C(=O)Nc2cc(C)nn2-c2nc3ccccc3[nH]2)cc1 | 0 | 0 | 0 | 0 | -
CCn1nccc1C(=O)Nc1ccc(C)c(C)c1 | 0 | 0 | 0 | 0 | -
N#C/C(=C\c1ccc(O)c(O)c1)S(=O)(=O)c1ccccc1 | 0 | 90 | 0 | 0 | 70
Oc1[nH]c2ccccc2c1N=Nc1ccc(C(F)(F)F)cn1 | 0 | 0 | 0 | 0 | -
S=c1nc[nH]c2c1[nH]c1ccccc12 | 0 | 0 | 0 | 0 | -
Cn1nc(C(C)(C)C)cc1C(=O)NCc1ccc(N2CCCC2=O)cc1 | 0 | 95 | 0 | 0 | 93
Cc1ccc(NC(=O)Cc2nn(C)c(=O)c3ccccc23)cc1F | 0 | 59 | 0 | 0 | 80
CSc1nc(N)nc(SCC(=O)c2ccc(C)cc2)c1C#N | 20 | 0 | 0 | 0 | -
CN(C(=O)CSc1nnc(C2CC2)n1C1CC1)C1(C#N)CCCCC1 | 0 | 0 | 0 | 0 | -
Cc1ccc(Nc2nc(N)c([N+](=O)[O-])c(N3CCCC(C)C3)n2)cc1C (centres undefined) | 0 | 55 | 0 | 0 | 0 | MPTP abs DR=0;MPTP cs DR=70
CC(C)COc1ccc(C(=O)Nc2ccccc2[N+](=O)[O-])cc1 | 0 | 53.5 | 0 | 0 | 0 | MPTP abs DR=0;MPTP cs DR=0
SMILES | GRIN3A LBD mod | MPTP inh | SENP1 FRET inh | EBI2 block | MPTP counter | others
O=C(CSc1nnc(NC(=O)c2ccco2)s1)Nc1ccc(F)cc1F | 0 | 0 | 0 | 0 | -
CC(C)(C)c1cc(CCC(=O)NNC(=S)NC(=O)c2ccccc2)cc(C(C)(C)C)c1O | 0 | 80.3 | 0 | 0 | 0
O=C(Nc1ccc(Cl)cc1)OCc1ccccn1 | 22 | 91 | 0 | 0 | 85
O=C(CSc1nnc(Cn2nnc3ccccc32)o1)N(Cc1ccc(Cl)cc1)c1ccccc1 | 0 | 96 | 0 | 0 | 103
COC(=O)C(NC(=O)C(NC(=O)C1CCC(C)CC1)C(C)C)C(C)C (centres undefined) | 0 | 0 | 0 | 0 | -
COc1ccccc1C1CCN(C(=O)c2ccccc2)CC1 | 0 | 0 | 0 | 0 | -
O=[N+]([O-])c1ccc(Nc2ccc3ccccc3c2)nc1 | 38 | 78 | 0 | 0 | 59
N#Cc1cccc(C#N)c1Oc1ccc(S(=O)(=O)Nc2ccccc2)cc1 | 0 | 54 | 0 | 0 | 0 | MPTP abs DR=0;MPTP cs DR=30
N#C/C(=C\c1ccc(O)c([N+](=O)[O-])c1)c1nc2ccccc2s1 | 0 | 91.2 | 32.2 | 0 | 63.8
Cc1cc(C)c(NC(=O)CNC(=O)c2ccc3ncsc3c2)c(C)c1 | 0 | 0 | 0 | 0 | -
Cc1nc(Cl)c(C(=O)NC(=O)Nc2cccc(C(F)(F)F)c2)c(C)c1[N+](=O)[O-] | 0 | 97.3 | 0 | 0 | 89.5
O=c1[nH]nc(SCc2nnc(-c3cccc(Cl)c3)o2)n1C1CCCCC1 | 0 | 72.7 | 0 | 0 | 33.0
O=C(Nc1ccccc1N1CCOCC1)c1ccccc1NS(=O)(=O)c1ccc(F)c(F)c1 | 0 | 62.1 | 0 | 0 | 97.9
O=C(Cc1ccc(Cl)cc1)Nc1ccc(-c2cc3ccccc3oc2=O)c(Cl)c1 | 19 | 64 | 0 | 0 | 71
Cc1cc(OCc2ccc(C(=O)n3cccn3)o2)ccc1Cl | 0 | 0 | 0 | 0 | -
Cc1ccc(NNC(=O)C(O)(c2cccc(C(F)(F)F)c2)c2cccc(C(F)(F)F)c2)cc1 | 25.8 | 71.6 | 0 | 0 | 68.7
O=C1c2ccccc2C(=O)N1Cc1cc(-c2ccc(Cl)cc2)no1 | 0 | 0 | 0 | 0 | -
CC(C)=NNc1nc(-c2ccc(N3C(=O)CCC3=O)cc2)cs1 | 0 | 0 | 0 | 0 | -
Clc1ccc(CNCCC2=CCCCC2)cc1 | 0 | 70 | 0 | 0 | 0 | MPTP abs DR=13;MPTP cs DR=0
COC(=O)/C=C1\SC(=NC(=O)c2cccc(Cl)c2)NC1=O | 0 | 59.9 | 0 | 0 | 37.5
CCCCC(=O)NC(=S)NNC(=O)c1ccc(Cl)cc1Cl | 0 | 51.0 | 0 | 0 | 0 | MPTP abs DR=15.1;MPTP cs DR=0
Cc1sc2ncnc(Nc3ccc(O)cc3)c2c1C | 0 | 0 | 0 | 0 | -
CCc1ccc(OCC(=O)Nc2ccc(-c3cc4ccccc4oc3=O)c(OC)c2)cc1 | 0 | 101 | 0 | 0 | 97
Cc1onc(-c2ccc(Cl)cc2)c1-c1ccnc(SCC(=O)Nc2cc(Cl)cc(Cl)c2)n1 | 0 | 50.1 | 0 | 0 | 51.4
Cn1cc(-c2ccccc2C(N)=O)c(=O)c2cc(Cl)ccc21 | 0 | 0 | 0 | 0 | -
Cc1cc(Nc2cccc([N+](=O)[O-])c2)n2c(nc3ccccc32)c1C#N | 0 | 67.1 | 0 | 0 | 93.4
CC(C)n1ncc(N2CCOCC2)c(Cl)c1=O | 0 | 0 | 0 | 0 | -
CCSC1=NN2CCS(=O)(=O)N=C2S1 | 0 | 0 | 0 | 0 | -
